Experimental data as given in ChEMBL document CHEMBL3769384, “Discovery of Tetrahydropyrazolopyridine as Sphingosine 1-Phosphate Receptor 3 (S1P3)-Sparing S1P1 Agonists Active at Low Oral Doses” (J Med Chem, 2016).

What was measured:
[1] = Clearance in CD1 mouse at 1 mg/kg, iv after 24 hrs by LC-MS/MS analysis; assay type: ADME, organism-based; details: in vivo
Procedure, shortened: (§1)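 Male animals (CD rat and Beagle dog, n=3; CD1 mouse, n=5) given a 1 h i.v. infusion at 1 mg/kg. Vehicle: DMSO:10% Kleptose HPB in saline (2%:98% v/v), 0.2 mg/mL. Serial blood sampled up to 24 h and assayed by LC-MS/MS. Values from non-compartmental analysis, mean ± SD.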

[2] = Solubility of compound in FeSSIF at pH 6.5 after 24 hrs; assay type: physicochemical
[3] = Solubility of compound in simulated gastric fluid at pH 1.6 after 24 hrs; assay type: ADME
[4] = Volume of distribution at steady state in CD rat at 1 mg/kg, iv after 24 hrs by LC-MS/MS analysis; assay type: ADME, organism-based; details: in vivo, read-out: Vdss; procedure, shortened: as §1
[5] = Half life in CD1 mouse at 1 mg/kg, iv after 24 hrs by LC-MS/MS analysis; assay type: ADME, organism-based; details: in vivo; procedure, shortened: as §1
[6] = Solubility of compound in FaSSIF at pH 6.5 after 24 hrs; assay type: physicochemical
[7] = Oral bioavailability in CD rat at 3 mg/kg after 24 hrs by LC-MS/MS analysis; assay type: ADME, organism-based; details: in vivo
Procedure, shortened: (§2)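 Oral dose as a suspension in 1% methylcellulose: CD rat 3 mg/kg (2 rats, crossover after i.v.), Beagle dog 2 mg/kg (fasted, crossover after i.v.), CD1 mouse 3 mg/kg by gavage (n=4). Blood sampled up to 24 h and assayed by LC-MS/MS. Bioavailability was referenced to the 1 h i.v. infusion at 1 mg/kg, by non-compartmental analysis.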

[8] = Clearance in CD rat at 1 mg/kg, iv after 24 hrs by LC-MS/MS analysis; assay type: ADME, organism-based; details: in vivo; procedure, shortened: as §1
[9] = Oral bioavailability in CD1 mouse at 3 mg/kg after 24 hrs by LC-MS/MS analysis; assay type: ADME, organism-based; details: in vivo; procedure, shortened: as §2
[10] = Volume of distribution at steady state in CD1 mouse at 1 mg/kg, iv after 24 hrs by LC-MS/MS analysis; assay type: ADME, organism-based; details: in vivo, read-out: Vdss
Procedure, shortened: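 Male CD1 mice with a jugular vein cannula got a 1 h IV infusion at 1 mg/kg, dosed at 0.2 mg/mL in DMSO:10% w/v Kleptose HPB in saline (2%:98% v/v). Serial tail-vein blood (ca. 25 µL) was taken up to 24 h and assayed against calibration standards in control blood. Non-compartmental analysis was used; n=5, mean ± SD.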

[11] = Half life in CD rat at 1 mg/kg, iv after 24 hrs by LC-MS/MS analysis; assay type: ADME, organism-based; details: in vivo; procedure, shortened: as §1
[12] = Oral bioavailability in beagle dog at 2 mg/kg 24 hrs by LC-MS/MS analysis; assay type: ADME, organism-based, Canis lupus familiaris; details: in vivo; procedure, shortened: as §2
[13] = Clearance in beagle dog at 1 mg/kg, iv after 24 hrs by LC-MS/MS analysis; assay type: ADME, organism-based, Canis lupus familiaris; details: in vivo; procedure, shortened: as §1
[14] = Half life in beagle dog at 1 mg/kg, iv after 24 hrs by LC-MS/MS analysis; assay type: ADME, organism-based, Canis lupus familiaris; details: in vivo; procedure, shortened: as §1
[15] = Volume of distribution at steady state in beagle dog at 1 mg/kg, iv after 24 hrs by LC-MS/MS analysis; assay type: ADME, organism-based, Canis lupus familiaris; details: in vivo, read-out: Vdss
Procedure, shortened: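 Three fasted male Beagle dogs got a 1 h IV infusion at 1 mg/kg, dosed at 0.2 mg/mL in DMSO:10% w/v Kleptose HPB in saline (2%:98% v/v). Blood went into K-EDTA tubes predose to 24 h, from a cephalic cannula to 2 h and by jugular venepuncture after. Analysis was LC-MS/MS (LLQ 1 ng/mL) with non-compartmental parameters; mean n=3 ± SD.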

With `Cc1c2c(nn1-c1nnc(-c3ccc(OC(C)C)c(Cl)c3)s1)CCN(CCC(=O)O)C2.O=C(O)C(F)(F)F` the clearance [1] was 16 mL/min/kg, the solubility at 24 h [2] was 4 µg/mL and the solubility at 24 h [3] was 37 µg/mL. For the same molecule, the Vd [4] was 3.7 L/kg, the half-life [5] was 3.8 h and the solubility at 24 h [6] was 3 µg/mL. For the same molecule, the bioavailability [7] was 48%, the clearance [8] was 24 mL/min/kg and the bioavailability [9] was 79%. For the same molecule, the Vd [10] was 3.3 L/kg and the half-life [11] was 4.4 h.
`Cc1c2c(nn1-c1nnc(-c3ccc(OC(C)C)c(Cl)c3)s1)CCN(CCC(=O)O)C2.Cl` gave a solubility at 24 h [2] of 46 µg/mL, a solubility at 24 h [3] of 7 µg/mL and a bioavailability [12] of 44%. The solubility at 24 h [6] was 16 µg/mL, the clearance [13] was 33 mL/min/kg and the half-life [14] was 6.5 h. For the same molecule, the Vd [15] was 5.3 L/kg.
